Reference: ChEMBL document CHEMBL3098054, “The synthesis of novel taxoids for oral administration” (Bioorg Med Chem, 2014)

Key:
[1] = Apparent permeability from apical to basolateral side in human Caco2 cells at 10 uM after 90 mins by LC-MS/MS analysis; format: ADME, cell-based, Caco-2; conditions: Caco-2
HeLa = experiment: Cytotoxicity against human HeLa cells at 1 uM after 72 hrs by MTT assay; format: functional; conditions: read-out: GI
Method in brief: (§1)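 Cells plated at 2000–5000/well, attached overnight at 37 °C. DMSO stocks (100 mM) serially diluted in medium to a final 1 µM, tested in duplicate wells. Exposure 72 h at 37 °C, 5% CO₂. MTT (5 mg/mL, 10 µL) added for 4 h. Lysis in 10% SDS / 5% isopropanol / 0.012 N HCl, then OD read at 580–680 nm.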

MCF7 [2] = experiment: Cytotoxicity against human MCF7 cells after 72 hrs by MTT assay; format: functional, cell-based; conditions: MCF7, 72 h
Method in brief: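 MCF-7 cells exposed to compound for 72 h and read by MTT. At least six replicate wells per assay, run on three separate occasions. IC₅₀ given as mean with standard deviation.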

[3] = Apparent permeability from basolateral to apical side in human Caco2 cells at 10 uM after 90 mins by LC-MS/MS analysis; format: ADME, cell-based, Caco-2; conditions: Caco-2
A-375 = experiment: Cytotoxicity against human A375 cells at 1 uM after 72 hrs by MTT assay; format: functional; conditions: A-375, 72 h, read-out: GI
Method in brief: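 Cells plated at 2000–5000/well, attached overnight at 37 °C. DMSO stocks (100 mM) serially diluted in medium to a final 1 µM, tested in duplicate wells. MTT (5 mg/mL, 10 µL) added for 4 h. Lysis in 10% SDS / 5% isopropanol / 0.012 N HCl, then OD read at 580–680 nm.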

[4] = Efflux ratio of apparent permeability from basolateral to apical side over apical to basolateral side in human Caco2 cells at 10 uM after 90 mins by LC-MS/MS analysis; format: ADME, cell-based, Caco-2; conditions: Caco-2
Method in brief: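 Caco-2 cells cultured 21 days on 24-well inserts, TEER >250 Ω·cm². Monolayers pre-incubated in HBSS pH 7.4 at 37 °C. Compound added to the donor side at 10 µM, 37 °C, 5% CO₂, 90 min, in the A-to-B and B-to-A directions. Donor and receiver levels measured by LC-MS/MS. Papp calculated from receiver amount, membrane area 0.7 cm², time and initial donor concentration. Efflux ratio = B–A/A–B.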

DU-145 = experiment: Cytotoxicity against human DU145 cells at 1 uM after 72 hrs by MTT assay; format: functional; conditions: DU-145, 72 h, read-out: GI; method in brief: as §1
HL-60 = experiment: Cytotoxicity against human HL60 cells at 1 uM after 72 hrs by MTT assay; format: functional; conditions: HL-60, 72 h, read-out: GI; method in brief: as §1
HT-29 = experiment: Cytotoxicity against human HT-29 cells at 1 uM after 72 hrs by MTT assay; format: functional; conditions: HT-29, 72 h, read-out: GI; method in brief: as §1
A2780 = experiment: Cytotoxicity against human A2780 cells at 1 uM after 72 hrs by MTT assay; format: functional; conditions: A2780, 72 h, read-out: GI; method in brief: as §1
MCF7 [5] = experiment: Cytotoxicity against human MCF7 cells at 1 uM after 72 hrs by MTT assay; format: functional; conditions: MCF7, 72 h, read-out: GI; method in brief: as §1
NCI-H460 = experiment: Cytotoxicity against human NCI-H460 cells at 1 uM after 72 hrs by MTT assay; format: functional; conditions: NCI-H460, 72 h, read-out: GI; method in brief: as §1

SMILES | Papp A→B at 1.5 h, 10 µM [1] [×10⁻⁶ cm/s] | inhibition of growth at 1 µM (HeLa) [%] | IC50 (MCF7 [2]) [nM] | Papp B→A at 1.5 h, 10 µM [3] [×10⁻⁶ cm/s] | inhibition of growth at 1 µM (A-375) [%] | efflux ratio at 1.5 h, 10 µM [4] | inhibition of growth at 1 µM (DU-145) [%] | inhibition of growth at 1 µM (HL-60) [%] | inhibition of growth at 1 µM (HT-29) [%] | inhibition of growth at 1 µM (A2780) [%] | inhibition of growth at 1 µM (MCF7 [5]) [%] | inhibition of growth at 1 µM (NCI-H460) [%]
COC(=O)O[C@H]1C(=O)[C@]2(C)[C@@H](OC)C[C@H]3OC[C@@]3(OC(C)=O)[C@H]2[C@H](OC(=O)c2ccccc2)[C@]2(O)C[C@H](OC(=O)[C@H](O)[C@H](CC(C)C)NC(=O)OC(C)(C)C)C(C)=C1C2(C)C | 8.87 | 99.7 | 2.9 | 33.3 |  |  |  |  |  |  |  | 
CO[C@H]1C[C@H]2OC[C@@]2(OC(C)=O)[C@H]2[C@H](OC(=O)c3ccccc3)[C@]3(O)C[C@H](OC(=O)[C@H](O)[C@H](CC(C)C)NC(=O)OC(C)(C)C)C(C)=C([C@@H](OC(=O)N(C)C)C(=O)[C@]12C)C3(C)C | 8.17 | 101 | 1.7 | 32.6 | 89 |  |  |  |  |  |  | 
CO[C@H]1C(=O)[C@]2(C)[C@@H](OC(=O)N(C)C)C[C@H]3OC[C@@]3(OC(C)=O)[C@H]2[C@H](OC(=O)c2ccccc2)[C@]23OC(=O)O[C@H]2[C@H](OC(=O)[C@H](O)[C@H](CC(C)C)NC(=O)OC(C)(C)C)C(C)=C1C3(C)C | 2.4 |  | 21.2 | 5.74 |  | 2.39 |  |  |  |  |  | 
CO[C@H]1C[C@H]2OC[C@@]2(OC(C)=O)[C@H]2[C@H](OC(=O)c3ccccc3)[C@]3(O)C[C@H](OC(=O)[C@H](O)[C@@H](NC(=O)OC(C)(C)C)c4ccccc4)C(C)=C([C@@H](OC(=O)N(C)C)C(=O)[C@]12C)C3(C)C | 8.11 | 99.8 | 1.58 | 33.1 | 87.7 | 4.08 | 84.8 | 97.2 | 87.9 | 94.8 | 93.5 | 83.3
COC(=O)O[C@H]1C[C@H]2OC[C@@]2(OC(C)=O)[C@H]2[C@H](OC(=O)c3ccccc3)[C@]34OC(=O)O[C@H]3[C@H](OC(=O)[C@H](O)[C@H](CC(C)C)NC(=O)OC(C)(C)C)C(C)=C([C@@H](OC)C(=O)[C@]12C)C4(C)C | 0.92 |  | 2.94 | 7.16 |  | 7.81 |  |  |  |  |  | 
CO[C@H]1C(=O)[C@]2(C)CC[C@H]3OC[C@@]3(OC(C)=O)[C@H]2[C@H](OC(=O)c2ccccc2)[C@]2(O)C[C@H](OC(=O)[C@H](O)[C@H](CC(C)C)NC(=O)OC(C)(C)C)C(C)=C1C2(C)C | 7.17 | 99.3 | 3.06 | 38.6 |  | 5.12 |  |  |  |  |  | 
COC(=O)O[C@H]1C(=O)[C@]2(C)[C@@H](OC)C[C@H]3OC[C@@]3(OC(C)=O)[C@H]2[C@H](OC(=O)c2ccccc2)[C@]2(O)C[C@H](OC(=O)[C@H](O)[C@@H](NC(=O)OC(C)(C)C)c3ccccc3)C(C)=C1C2(C)C | 6.91 | 99.5 | 1.4 | 29.2 | 103 | 4.22 | 83.3 | 97.4 | 87.3 | 94.1 | 95.3 | 80.4
CO[C@H]1C(=O)[C@]2(C)[C@@H](OC)C[C@H]3OC[C@@]3(OC(C)=O)[C@H]2[C@H](OC(=O)c2ccccc2)[C@]23OC(=O)O[C@H]2[C@H](OC(=O)[C@H](O)[C@@H](NC(=O)OC(C)(C)C)c2ccccc2)C(C)=C1C3(C)C | 2.83 | 98.2 | 2.1 | 18.2 | 89.8 | 6.42 | 84.7 | 95.9 | 89 | 94.7 | 93.5 | 82.2
COC(=O)O[C@H]1C[C@H]2OC[C@@]2(OC(C)=O)[C@H]2[C@H](OC(=O)c3ccccc3)[C@]3(O)C[C@H](OC(=O)[C@H](O)[C@@H](NC(=O)OC(C)(C)C)c4ccccc4)C(C)=C([C@@H](OC)C(=O)[C@]12C)C3(C)C | 6.97 | 102 | 4.97 | 38.8 | 97.4 | 5.23 | 88.5 | 97 | 89.7 | 96.4 | 103 | 89.5
CO[C@H]1C(=O)[C@]2(C)CC[C@H]3OC[C@@]3(OC(C)=O)[C@H]2[C@H](OC(=O)c2ccccc2)[C@]23OC(=O)O[C@H]2[C@H](OC(=O)[C@H](O)[C@@H](NC(=O)OC(C)(C)C)c2ccccc2)C(C)=C1C3(C)C | 2.64 | 99.9 | 4.49 | 25.3 | 94.4 | 9.56 | 89.1 | 97.7 | 87.3 | 96 | 86.3 | 84.7
CO[C@H]1C(=O)[C@@]2(C)[C@H]([C@H](OC(=O)c3ccccc3)[C@]34OC(=O)O[C@H]3[C@H](OC(=O)[C@H](O)[C@@H](NC(=O)OC(C)(C)C)c3ccccc3)C(C)=C1C4(C)C)[C@]1(OC(C)=O)CO[C@@H]1C[C@@H]2O | 0.88 | 100 |  | 44.7 | 92.5 | 51 | 86.8 | 97.5 | 86.6 | 95 | 87.1 | 82.7
COC(=O)O[C@H]1C[C@H]2OC[C@@]2(OC(C)=O)[C@H]2[C@H](OC(=O)c3ccccc3)[C@]3(O)C[C@H](OC(=O)[C@H](O)[C@H](CC(C)C)NC(=O)OC(C)(C)C)C(C)=C([C@@H](OC)C(=O)[C@]12C)C3(C)C | 7.16 | 100 | 2.81 | 36.4 |  |  |  |  |  |  |  | 
CC(=O)O[C@H]1C(=O)[C@@]2(C)[C@H]([C@H](OC(=O)c3ccccc3)[C@]34OC(=O)O[C@H]3[C@H](OC(=O)[C@H](O)[C@H](CC(C)C)NC(=O)OC(C)(C)C)C(C)=C1C4(C)C)[C@]1(OC(C)=O)CO[C@@H]1C[C@@H]2O [ORTATAXEL] | 2.8 | 99.5 |  | 19.2 | 96.7 | 6.84 | 90.6 | 96.5 | 87.7 | 96.4 | 88.7 | 85.5
